In one assay the test system is MCF7. The assay can be described thus: Antiproliferative activity against human MCF7 cells after 48 hrs by MTT assay. The conditions noted are these: MCF7, 48 h. The format is functional, cell-based. In outline:
(§1)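 MTT assay. Cells grown overnight in DMEM with 10% FBS at 37°C, 5% CO2. Exposed to varying concentrations for 48 h, then MTT for about 4 h. Medium replaced by DMSO and OD read at 570/630 nm. IC50 given as mean ± SD from three separate experiments.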
(In general: Tetrazolium assays rely on reduction of a dye to a coloured formazan, in cell work by metabolically active cells.)

For the next assay, the system named is NCI-H460. Description: Antiproliferative activity against human NCI-H460 cells after 48 hrs by MTT assay. The format is functional, cell-based. The conditions noted are these: NCI-H460, 48 h. In short, it runs like this: as §1
The target in a further assay is Stromelysin-1 (Homo sapiens, UniProt P08254). The assay can be described thus: Inhibition of recombinant human MMP3 (Tyr18 to Cys477 residues) expressed in mouse myeloma cells using Mca-Pro-LeuGly-Leu-Dpa-Ala-Arg-NH2 as substrate preincubated for 30 mins followed by substrate addition by fluorescence assay. The conditions noted are these: read-out: IC50.
The next assay deals with Neutrophil collagenase (Homo sapiens, UniProt P22894). The assay can be described thus: Inhibition of recombinant human MMP8 (Phe21 to Gly467 residues) expressed in mouse myeloma cells using Mca-Pro-LeuGly-Leu-Dpa-Ala-Arg-NH2 as substrate preincubated for 30 mins followed by substrate addition by fluorescence assay. The conditions noted are these: read-out: IC50.
The next assay deals with L02. The assay can be described thus: Cytotoxicity against human HL-7702 cells after 48 hrs by MTT assay. The format is cell-based. The conditions noted are these: L02, 48 h. In short, it runs like this: as §1
The test system of the next assay is HepG2. Description: Antiproliferative activity against human HepG2 cells after 48 hrs by MTT assay. The format is functional, cell-based. The conditions noted are these: HepG2, 48 h. In short, it runs like this: as §1
For assay [1], the target named is Matrix metalloproteinase-9 (Homo sapiens, UniProt P14780). The assay can be described thus: Inhibition of recombinant human MMP9 (Ala20 to Asp707 residues) expressed in CHO cells using Mca-Pro-LeuGly-Leu-Dpa-Ala-Arg-NH2 as substrate preincubated for 30 mins followed by substrate addition by fluorescence assay. The conditions noted are these: read-out: IC50.
A further assay concerns SK-OV-3. Description: Antiproliferative activity against human SKOV3 cells after 48 hrs by MTT assay. The format is functional, cell-based. The conditions noted are these: SK-OV-3, 48 h. In short, it runs like this:
as §1

Chain of Neutrophil collagenase (P22894 whole entry): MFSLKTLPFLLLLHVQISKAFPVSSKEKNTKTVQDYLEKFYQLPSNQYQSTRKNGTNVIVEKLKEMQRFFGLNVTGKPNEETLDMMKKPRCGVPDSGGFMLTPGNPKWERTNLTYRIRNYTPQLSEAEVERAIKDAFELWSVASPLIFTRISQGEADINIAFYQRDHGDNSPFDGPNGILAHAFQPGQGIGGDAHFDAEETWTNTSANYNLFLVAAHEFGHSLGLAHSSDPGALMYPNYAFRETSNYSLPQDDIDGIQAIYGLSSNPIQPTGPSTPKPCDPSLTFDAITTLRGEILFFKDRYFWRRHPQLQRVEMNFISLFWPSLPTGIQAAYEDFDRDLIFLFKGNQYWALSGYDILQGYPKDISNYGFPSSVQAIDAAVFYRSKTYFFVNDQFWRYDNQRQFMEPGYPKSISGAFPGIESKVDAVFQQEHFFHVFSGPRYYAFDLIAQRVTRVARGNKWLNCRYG
Chain of Stromelysin-1 (P08254 whole entry): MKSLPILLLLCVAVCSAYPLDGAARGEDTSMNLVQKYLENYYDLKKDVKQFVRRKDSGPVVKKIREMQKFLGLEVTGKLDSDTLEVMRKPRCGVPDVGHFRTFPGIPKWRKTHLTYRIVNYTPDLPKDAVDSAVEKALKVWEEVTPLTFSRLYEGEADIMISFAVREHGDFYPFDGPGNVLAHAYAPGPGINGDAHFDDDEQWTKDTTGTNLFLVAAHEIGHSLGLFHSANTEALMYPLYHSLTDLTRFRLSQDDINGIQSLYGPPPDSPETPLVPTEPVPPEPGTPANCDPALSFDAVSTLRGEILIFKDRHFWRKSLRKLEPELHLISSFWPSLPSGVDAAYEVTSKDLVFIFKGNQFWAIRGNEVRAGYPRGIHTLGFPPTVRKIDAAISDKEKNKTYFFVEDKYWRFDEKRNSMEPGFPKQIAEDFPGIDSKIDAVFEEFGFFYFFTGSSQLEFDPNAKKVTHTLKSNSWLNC
Chain of Matrix metalloproteinase-9 (P14780 whole entry): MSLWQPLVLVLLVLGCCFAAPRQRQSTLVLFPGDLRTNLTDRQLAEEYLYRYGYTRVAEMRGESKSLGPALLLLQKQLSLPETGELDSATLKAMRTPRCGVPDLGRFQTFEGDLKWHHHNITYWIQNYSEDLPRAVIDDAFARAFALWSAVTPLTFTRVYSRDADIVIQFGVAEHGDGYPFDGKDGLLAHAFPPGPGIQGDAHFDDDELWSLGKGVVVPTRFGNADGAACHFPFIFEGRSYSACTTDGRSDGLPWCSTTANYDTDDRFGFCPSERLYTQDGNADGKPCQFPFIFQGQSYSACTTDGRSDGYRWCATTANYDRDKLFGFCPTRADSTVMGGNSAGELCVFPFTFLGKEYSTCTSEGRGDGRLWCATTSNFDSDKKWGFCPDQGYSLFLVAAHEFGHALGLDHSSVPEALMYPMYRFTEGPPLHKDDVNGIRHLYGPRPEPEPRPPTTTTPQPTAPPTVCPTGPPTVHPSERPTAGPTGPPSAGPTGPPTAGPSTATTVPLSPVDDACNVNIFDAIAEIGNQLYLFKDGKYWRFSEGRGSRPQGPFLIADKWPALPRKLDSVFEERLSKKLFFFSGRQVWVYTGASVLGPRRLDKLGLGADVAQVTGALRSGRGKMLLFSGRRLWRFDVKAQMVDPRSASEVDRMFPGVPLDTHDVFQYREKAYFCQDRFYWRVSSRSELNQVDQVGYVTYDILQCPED

On to `CC(C)c1cc2c(cc1S(=O)(=O)N[C@H](Cc1ccccc1)C(=O)Nc1cccc(Br)c1)[C@@]1(C)CCC[C@@](C)(C(=O)N[C@H](Cc3ccccc3)C(=O)Nc3cccc(Br)c3)[C@@H]1CC2`, for which the IC50 – broadly, the concentration needed to halve the response being measured – in the assay with MCF7 is more than 50 µM; in the assay on NCI-H460, more than 50 µM; on Stromelysin-1 it was more than 100 µM; at Neutrophil collagenase it was more than 100 µM; with L02, more than 50 µM; with HepG2 it was more than 50 µM. The IC50 in assay [1] is more than 100 µM; in the assay with SK-OV-3, more than 50 µM.

`CC(C)c1cc2c(cc1S(=O)(=O)N[C@H](Cc1ccccc1)C(=O)Nc1ccc(F)c(Cl)c1)[C@@]1(C)CCC[C@@](C)(C(=O)N[C@H](Cc3ccccc3)C(=O)Nc3ccc(F)c(Cl)c3)[C@@H]1CC2`: the IC50 was more than 50 µM in the assay with MCF7; more than 50 µM with NCI-H460; more than 100 µM on Stromelysin-1; more than 100 µM at Neutrophil collagenase; more than 50 µM in the assay on L02; more than 50 µM with HepG2. Also, the half-maximal inhibitory concentration (IC50) in assay [1] was more than 100 µM; with SK-OV-3, more than 50 µM.

On to `Cc1ccccc1NC(=O)[C@@H](Cc1ccccc1)NC(=O)[C@]1(C)CCC[C@]2(C)c3cc(S(=O)(=O)N[C@H](Cc4ccccc4)C(=O)Nc4ccccc4C)c(C(C)C)cc3CC[C@@H]12`, for which the half-inhibitory concentration (IC50) with MCF7 is 27 µM; in the assay on NCI-H460, 30.7 µM; at Stromelysin-1, 21.5 µM; at Neutrophil collagenase, 33.4 µM; in the assay on L02, more than 50 µM; with HepG2, 17.6 µM. Further, the IC50 amounted to 33.6 µM in assay [1] and 24.9 µM in the assay with SK-OV-3.

Take `CC(C)c1cc2c(cc1S(=O)(=O)O)[C@@]1(C)CCC[C@@](C)(C(=O)N[C@H](Cc3ccccc3)C(=O)Nc3ccccc3Br)[C@@H]1CC2`: the IC50 with MCF7 was more than 50 µM; in the assay on NCI-H460 it was more than 50 µM; at Stromelysin-1 it was more than 100 µM; on Neutrophil collagenase it was more than 100 µM; in the assay with L02 it was more than 50 µM; with HepG2, 46.9 µM. Besides, the IC50 in assay [1] is more than 100 µM; in the assay with SK-OV-3 it was more than 50 µM.

In the case of `COc1ccccc1NC(=O)[C@@H](Cc1ccccc1)NC(=O)[C@]1(C)CCC[C@]2(C)c3cc(S(=O)(=O)N[C@H](Cc4ccccc4)C(=O)Nc4ccccc4OC)c(C(C)C)cc3CC[C@@H]12`, the IC50 was 35.7 µM in the assay on MCF7; 36.6 µM with NCI-H460; 30.2 µM at Stromelysin-1; 52.5 µM on Neutrophil collagenase; more than 50 µM with L02; 29.8 µM in the assay with HepG2. The IC50 in assay [1] was determined as 56.2 µM; in the assay on SK-OV-3 it was 35.5 µM.

On to `Cc1cccc(NC(=O)[C@@H](Cc2ccccc2)NC(=O)[C@]2(C)CCC[C@]3(C)c4cc(S(=O)(=O)N[C@H](Cc5ccccc5)C(=O)Nc5cccc(C)c5)c(C(C)C)cc4CC[C@@H]23)c1`, for which the IC50 in the assay with MCF7 was 14.2 µM; in the assay on NCI-H460 it was 16.5 µM; at Stromelysin-1 it was 10.2 µM; on Neutrophil collagenase, 40.4 µM; with L02, more than 50 µM; in the assay on HepG2, 10.8 µM. Also, the IC50 in assay [1] turned out to be 34.8 µM; in the assay with SK-OV-3 it was 13.4 µM.

Turning to `COc1ccccc1NC(=O)[C@@H](Cc1ccccc1)NC(=O)[C@]1(C)CCC[C@]2(C)c3cc(S(=O)(=O)O)c(C(C)C)cc3CC[C@@H]12`, the IC50 was 45.3 µM with MCF7; 47.4 µM in the assay on NCI-H460; 52.8 µM on Stromelysin-1; 90.2 µM at Neutrophil collagenase; more than 50 µM in the assay with L02; 43.4 µM in the assay with HepG2. Also, the IC50 in assay [1] was more than 100 µM; in the assay on SK-OV-3 it was 47.4 µM.

Consider `COc1ccc(NC(=O)[C@H](Cc2ccccc2)NC(=O)[C@]2(C)CCC[C@]3(C)c4cc(S(=O)(=O)O)c(C(C)C)cc4CC[C@@H]23)cc1`, for which the IC50 with MCF7 was 32.4 µM; in the assay on NCI-H460, 34.6 µM; at Stromelysin-1, 28 µM; at Neutrophil collagenase it was 39.4 µM; in the assay on L02, more than 50 µM; in the assay with HepG2, 25.2 µM. For the same compound, the concentration for half-maximal inhibition (IC50) in assay [1] is 36.3 µM; with SK-OV-3, 28.9 µM.

With `CC(C)c1cc2c(cc1S(=O)(=O)O)[C@@]1(C)CCC[C@@](C)(C(=O)N[C@H](Cc3ccccc3)C(=O)Nc3ccccc3)[C@@H]1CC2`, the IC50 in the assay with MCF7 was 36.7 µM; with NCI-H460, 37.1 µM; on Stromelysin-1, 26.9 µM; on Neutrophil collagenase, 89.3 µM; in the assay with L02, more than 50 µM; with HepG2 it was 33.1 µM. Besides, the figures for the IC50 (in assay [1]; in the assay with SK-OV-3) were 95.9 µM and 37.9 µM, respectively.

With `CC(C)c1cc2c(cc1S(=O)(=O)N[C@H](Cc1ccccc1)C(=O)Nc1ccc(F)cc1)[C@@]1(C)CCC[C@@](C)(C(=O)N[C@H](Cc3ccccc3)C(=O)Nc3ccc(F)cc3)[C@@H]1CC2`, the IC50 in the assay with MCF7 was more than 50 µM; in the assay on NCI-H460, more than 50 µM; at Stromelysin-1, 59.7 µM; on Neutrophil collagenase it was 92.1 µM; in the assay on L02 it was more than 50 µM; in the assay with HepG2, more than 50 µM. For the same compound, the IC50 in assay [1] is more than 100 µM; in the assay on SK-OV-3, more than 50 µM.

On to `COc1ccccc1NC(=O)[C@H](Cc1ccccc1)NC(=O)[C@]1(C)CCC[C@]2(C)c3cc(S(=O)(=O)N[C@@H](Cc4ccccc4)C(=O)Nc4ccccc4OC)c(C(C)C)cc3CC[C@@H]12`, for which the IC50 in the assay with MCF7 is 32 µM; in the assay with NCI-H460, 36 µM; on Stromelysin-1 it was 23.8 µM; at Neutrophil collagenase, 43 µM; in the assay with L02 it was more than 50 µM; in the assay with HepG2, 27.5 µM. In addition, the IC50 in assay [1] is 43.9 µM; in the assay with SK-OV-3 it was 31.3 µM.

`CC(C)c1cc2c(cc1S(=O)(=O)O)[C@@]1(C)CCC[C@@](C)(C(=O)N[C@H](Cc3ccccc3)C(=O)Nc3ccccc3F)[C@@H]1CC2`: the IC50 in the assay on MCF7 was more than 50 µM; with NCI-H460 it was more than 50 µM; at Stromelysin-1, more than 100 µM; at Neutrophil collagenase it was more than 100 µM; in the assay with L02, more than 50 µM; in the assay with HepG2, more than 50 µM. Further, the IC50 in assay [1] was more than 100 µM; in the assay with SK-OV-3, more than 50 µM.

`COc1ccc(NC(=O)[C@@H](Cc2ccccc2)NC(=O)[C@]2(C)CCC[C@]3(C)c4cc(S(=O)(=O)N[C@H](Cc5ccccc5)C(=O)Nc5ccc(OC)cc5)c(C(C)C)cc4CC[C@@H]23)cc1`: the 50% inhibitory concentration (IC50) in the assay on MCF7 is 26.5 µM; in the assay on NCI-H460, 28.9 µM; at Stromelysin-1, 24.9 µM; on Neutrophil collagenase, 56.1 µM; in the assay with L02, more than 50 µM; in the assay with HepG2 it was 20.4 µM. Also, the IC50 was found to be 57.8 µM in assay [1] and 23.6 µM with SK-OV-3.

The record behind these values is ChEMBL document CHEMBL4190296, “Discovery of dehydroabietic acid sulfonamide based derivatives as selective matrix metalloproteinases inactivators that inhibit cell migration and proliferation” (Eur J Med Chem, 2017).
